According to PubChem BioAssay AID651647 (Sanford-Burnham Center for Chemical Genomics, 2012):
The whole screen tested about 360,000 compounds, of which about 220 (0.061%) were called active.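 The calls were made as follows: active = GFP/RFP ratio change of at least 30% with cell ATP level not reduced by more than half and red fluorescence within 50% of control; inactive = the rest, inconclusive results apart.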 The entries come from a sample that favours actives as a whole.

Each compound was assayed against Matrix metalloproteinase-14 (Homo sapiens) (UniProt P50281) (assay: blockers of MT1-MMP proenzyme processing, primary screen, HT1080 RFP-PRO-GFP cells, GFP/RFP fluorescence (AID 651647)). Details: overnight, at 20 µM, active compounds read high, percent of plate control window, DMSO zero.
How it was run: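 Assay system – RFP-PRO-GFP reporter HT1080 cells · Compound dosing – single dose of 20 µM compound, 1% DMSO final · Incubation – overnight compound exposure at 37 °C · Measure – GFP/RFP fluorescence ratio · Benchmarks – DMSO wells and RFP-L50D-GFP cells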
With `O=C(COC(=O)C1CCN(S(=O)(=O)c2ccc3c(c2)OCCO3)CC1)Nc1ccccc1OC(F)F` the GFP/RFP ratio change was -1.25% (inactive).
For `N/C(=N\c1nc2ccccc2o1)NC(=O)C(Cc1ccccc1)N1C(=O)c2ccccc2C1=O` (configuration not stated), the GFP/RFP ratio change was -6.5% (inactive).
With `Cc1cc(OC(=O)c2ccc(Cl)cc2)cc(=O)n1C` the GFP/RFP ratio change was 0.208% (inactive).
With `COc1ccc2oc(C(=O)N(CC(C)C)C3CCS(=O)(=O)C3)c(C)c2c1` (configuration not stated) the GFP/RFP ratio change was 1.26% (inactive).
With `O=c1[nH]snc1-c1c(Cl)cccc1Cl` the GFP/RFP ratio change was -2.44% (inactive).
With `O=C(CCN1CCN(C/C=C/c2ccccc2)CC1)Nc1cccc(F)c1` the GFP/RFP ratio change was 5.08% (inactive).
With `S=C1Nc2cc(Cl)ccc2Sc2ccccc21` the GFP/RFP ratio change was 1.33% (inactive).
In the case of `Cc1cccc(C)c1NC(=O)C(Cl)C(=O)c1ccccc1` (configuration not stated), the GFP/RFP ratio change is reported as -3.13% (inactive).
In the case of `CC1CC(C)CN(CCCNC(=O)Cn2ncc3c([nH]c4ccccc43)c2=O)C1` (configuration not stated), the GFP/RFP ratio change is reported as -6.2% (inactive).
In the case of `C[C@@H](CN1CCC[C@H]1CN1C(N)=NC[C@@H]1Cc1ccccc1)N1C[C@@H](Cc2ccccc2)N(CCCC2CCCC2)C1=N`, the GFP/RFP ratio change is reported as 1.74% (inactive).
`COc1ccc(C)cc1NC(=O)CCCN1C(=O)NC(C)(C)C1=O` was tested, and the GFP/RFP ratio change was -3.61% (inactive).
In the case of `COCCCNC(=O)/C(C#N)=C/c1c(N2CCCCCC2)nc2ccccn2c1=O`, the GFP/RFP ratio change is reported as -0.526% (inactive).
In the case of `O=C(c1cccc(Cl)c1)N1CCN(Cc2ccccc2)CC1`, the GFP/RFP ratio change is reported as 30.7% (active).
In the case of `CCC(=O)N1CCCC1(C)C(=O)Nc1ccc2c(c1)CCN2C(C)=O` (configuration not stated), the GFP/RFP ratio change is reported as -0.545% (inactive).
`O=c1[nH]c2ccccc2n2c(-c3ccccc3)nnc12` was tested, and the GFP/RFP ratio change was 2.93% (inactive).
`O=C(NCCCn1ccnc1)C1CCCN(S(=O)(=O)c2cc(Cl)ccc2Cl)C1` (configuration not stated) was tested, and the GFP/RFP ratio change was 0.609% (inactive).
With `COc1ccc(C)cc1Nc1nc(-c2c(C)[nH]c3ccccc23)cs1` the GFP/RFP ratio change was 47.3% (active).
With `O=C(Nc1ccn(CCCNCc2ccc3[nH]ccc3c2)c(=O)n1)OCc1ccccc1` the GFP/RFP ratio change was -0.535% (inactive).
For `CN(CC(=O)NC(=O)Nc1ccccc1F)Cc1ccccc1`, the GFP/RFP ratio change was 1.45% (inactive).
With `CCOC(=O)c1cc(-c2sc(NC(=O)c3ccccc3)nc2C)n(Cc2ccccc2)n1` the GFP/RFP ratio change was -13.8% (inactive).
With `Cc1ccc(CNC(=O)CC2Sc3ccccc3NC2=O)cc1` (configuration not stated) the GFP/RFP ratio change was 0.784% (inactive).
For `N#Cc1ccc(-c2nc3c(Cl)cc(C(F)(F)F)cn3c2Cc2ccccc2C(F)(F)F)cc1`, the GFP/RFP ratio change was 1.7% (inactive).
For `CC(=O)c1c(O)cc2n(c1=O)-c1ccc(Cl)cc1C2(C)C`, the GFP/RFP ratio change was -5.09% (inactive).
In the case of `Cc1noc(COc2ccccc2OCc2onc(C)c2Cl)c1Cl`, the GFP/RFP ratio change is reported as -3.96% (inactive).
With `O=S1(=O)CC(N2CCN(CCO)CC2)CN1C1CCCC1` (configuration not stated) the GFP/RFP ratio change was -0.753% (inactive).
`O=C(c1cc2c(s1)CCC2)N1CCN(c2ccccc2)CC1` was tested, and the GFP/RFP ratio change was -1.39% (inactive).
In the case of `CCCOC1CCCN(C(=O)c2cc(COc3cncc(Cl)c3)on2)C1` (configuration not stated), the GFP/RFP ratio change is reported as 0.805% (inactive).
In the case of `O=C1Nc2ccccc2NC(c2ccc3c(c2)OCO3)=C1N(Cc1ccc(F)cc1)C(=O)c1ccco1`, the GFP/RFP ratio change is reported as 1.27% (inactive).
In the case of `COc1ccc(-c2noc(C(C)NS(=O)(=O)c3ccc(NC(C)=O)cc3)n2)cc1` (configuration not stated), the GFP/RFP ratio change is reported as -4.06% (inactive).
For `CC(C)C(NC(=O)c1cccc(S(=O)(=O)N2CCOCC2)c1)C(=O)NCCc1ccccn1` (configuration not stated), the GFP/RFP ratio change was -6.01% (inactive).
`Cc1ccc(Nc2ccccc2N)cc1` was tested, and the GFP/RFP ratio change was -12% (inactive).
With `COc1ccccc1C1CCN(C(=S)Nc2ccc(Br)cc2)CC1` the GFP/RFP ratio change was -1.18% (inactive).
With `O=C(NNc1c2ccccc2nc2ccccc12)c1cc2ccccc2cc1O` the GFP/RFP ratio change was 55.7% (active).
`CC1(C)CC(O)C(CCC(O)c2ccccc2)C(C)(C)N1` (configuration not stated) was tested, and the GFP/RFP ratio change was -4.83% (inactive).
In the case of `O=C(Nc1ccccc1F)C1C2C=CC3(O2)C1C(=O)N(c1cccnc1)C3C(=O)NC1CCCCC1` (configuration not stated), the GFP/RFP ratio change is reported as 1.65% (inactive).
`CCc1ccc(C2N3CC4([N+](=O)[O-])CN2CC([N+](=O)[O-])(C3)C4(C)C)cc1` (configuration not stated) was tested, and the GFP/RFP ratio change was -2.43% (inactive).
`CC(C)(C)OC(=O)N1CCN(C(=O)c2[nH]c(C(F)(F)F)nc2-c2ccccc2)CC1` was tested, and the GFP/RFP ratio change was 3.61% (inactive).
`Cc1cc(-c2nnc(SCC(=O)Nc3ccc(S(N)(=O)=O)cc3)n2N)n[nH]1` was tested, and the GFP/RFP ratio change was -2.72% (inactive).
In the case of `O=C1CCCC(O)=C1N=Nc1ccc2ncsc2c1`, the GFP/RFP ratio change is reported as 4.19% (inactive).
For `CC(C)CC(O)C1CCN(C(=O)CCc2nnc(-c3ccc4c(c3)OCO4)o2)CC1` (configuration not stated), the GFP/RFP ratio change was 1.69% (inactive).
With `N#C[C@]1(S(=O)(=O)c2ccccc2)C[C@@H]2ON=C(c3cccc(Br)c3)[C@@H]2C1` the GFP/RFP ratio change was 2.88% (inactive).
`Cc1[nH]c2ccccc2c1-c1ccc(Cl)nn1` was tested, and the GFP/RFP ratio change was -0.969% (inactive).
In the case of `O=C(c1cccc(S(=O)(=O)N2CCCC2)c1)N(Cc1ccco1)C1CCS(=O)(=O)C1` (configuration not stated), the GFP/RFP ratio change is reported as -1.85% (inactive).
In the case of `O=C(COc1ncnc2c(Cl)cc(Cl)cc12)N1CCN(S(=O)(=O)c2ccccc2)CC1`, the GFP/RFP ratio change is reported as -1.19% (inactive).
In the case of `COc1ccc(/C=C2\CCCC3C2=NN(C(=O)c2scnc2C)C3c2ccc(OC)cc2)cc1` (configuration not stated), the GFP/RFP ratio change is reported as -11.9% (inactive).
`CCOC(=O)N1CCC(c2cc(=O)n(-c3ccccc3)[nH]2)CC1` was tested, and the GFP/RFP ratio change was 9.16% (inactive).
For `C/C=N/N(c1ccccc1)c1ccccc1`, the GFP/RFP ratio change was -0.385% (inactive).
`CC(C)COC(=O)C1C2C=CC3(CN(C(C)c4ccc(Br)cc4)C(=O)C13)O2` (configuration not stated) was tested, and the GFP/RFP ratio change was 3.45% (inactive).
For `CCc1ccnc(NS(=O)(=O)c2ccc3c(c2)OCCO3)c1`, the GFP/RFP ratio change was 3.33% (inactive).
In the case of `O=C(NCCN1CCOCC1)c1ccccc1N1C(=O)[C@@H]2Cc3c([nH]c4ccccc34)C(c3cccc(Cl)c3)N2C1=O` (some centres not stated), the GFP/RFP ratio change is reported as -1.74% (inactive).
In the case of `CSc1ncccc1C(=O)N1CCCC(Nc2ccc(F)c(F)c2)C1` (configuration not stated), the GFP/RFP ratio change is reported as 0.99% (inactive).
With `CC1(C(=O)NCc2ccc3c(c2)OCO3)CCN1CCc1ccccc1` (configuration not stated) the GFP/RFP ratio change was 2.41% (inactive).
For `CCn1c(SCC(=O)NC2CC2)nnc1-c1ccncc1`, the GFP/RFP ratio change was 1.37% (inactive).
For `Cc1ccc(C(=O)Nc2nnc(C3=COCCO3)o2)cc1C`, the GFP/RFP ratio change was -0.926% (inactive).
For `CC1(C)CC(=O)C(C2=NC(C)(C)Cc3ccccc32)=C(O)C1`, the GFP/RFP ratio change was -1.97% (inactive).
In the case of `CCOc1ccc(NC(=O)[C@H](C)NC(=O)C2CC(=O)N(c3ccc(OC)cc3)C2)cc1` (some centres not stated), the GFP/RFP ratio change is reported as 0.231% (inactive).
For `O=C1CCN(Cc2ccccc2)CCN1[C@H](CSc1ccccc1)c1ccccc1`, the GFP/RFP ratio change was -2.64% (inactive).
